According to ChEMBL document CHEMBL4842369, “Synthesis, structure-activity relationship and antiviral activity of indole-containing inhibitors of Flavivirus NS2B-NS3 protease” (Eur J Med Chem, 2021):

Experiments:
Nonstructural protein 3 = Nonstructural protein 3 (Zika virus, UniProt A0A024AXB9); assay: Inhibition of Zika virus recombinant NS2B (47 to 95 residues)/NS3 (1 to 177 residues) protease expressed in Escherichia coli BL21 using Bz-Nle-Lys-Lys-Arg-AMC as substrate preincubated for 10 mins by fluorescence-based biochemical assay
Sequence of Nonstructural protein 3 (A0A024AXB9 whole entry, the tested form may be a part): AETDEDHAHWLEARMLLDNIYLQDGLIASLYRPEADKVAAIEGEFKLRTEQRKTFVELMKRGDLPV
In short: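 ZIKV NS2B-NS3 protease at 1 nM, with 10 µM Bz-Nle-Lys-Lys-Arg-AMC in 20 mM HEPES pH 7.3 containing 0.05% Triton X-100. Compound at increasing concentrations in triplicate, pre-incubated with enzyme 10 min before substrate. Fluorescence (Ex 360/Em 460 nm) read every 30 s. IC50 from dose-response curve fit, 3 independent experiments, standard deviation.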

U-87 MG = assay: Cytotoxicity against human U87 cells assessed as inhibition of growth by MTT assay; format: cell-based; conditions: u-87mg atcc
Genome polyprotein [1] = molecular target: Genome polyprotein (West Nile virus, UniProt P06935); assay: Inhibition of West Nile virus NS2B (49 to 96 residues)/NS3 (2 to 184 residues) protease expressed in Escherichia coli BL21 using Bz-Nle-Lys-Lys-Arg-AMC as substrate preincubated for 10 mins by fluorescence-based biochemical assay
Sequence of Genome polyprotein (West Nile virus, UniProt P06935) (P06935 1371-1501 limits assumed): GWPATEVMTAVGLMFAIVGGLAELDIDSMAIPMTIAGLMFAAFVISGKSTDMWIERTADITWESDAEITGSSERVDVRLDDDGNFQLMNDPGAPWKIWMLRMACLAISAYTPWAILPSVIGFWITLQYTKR
Sequence of Genome polyprotein (West Nile virus, UniProt P06935) (P06935 1502-2120 limits assumed): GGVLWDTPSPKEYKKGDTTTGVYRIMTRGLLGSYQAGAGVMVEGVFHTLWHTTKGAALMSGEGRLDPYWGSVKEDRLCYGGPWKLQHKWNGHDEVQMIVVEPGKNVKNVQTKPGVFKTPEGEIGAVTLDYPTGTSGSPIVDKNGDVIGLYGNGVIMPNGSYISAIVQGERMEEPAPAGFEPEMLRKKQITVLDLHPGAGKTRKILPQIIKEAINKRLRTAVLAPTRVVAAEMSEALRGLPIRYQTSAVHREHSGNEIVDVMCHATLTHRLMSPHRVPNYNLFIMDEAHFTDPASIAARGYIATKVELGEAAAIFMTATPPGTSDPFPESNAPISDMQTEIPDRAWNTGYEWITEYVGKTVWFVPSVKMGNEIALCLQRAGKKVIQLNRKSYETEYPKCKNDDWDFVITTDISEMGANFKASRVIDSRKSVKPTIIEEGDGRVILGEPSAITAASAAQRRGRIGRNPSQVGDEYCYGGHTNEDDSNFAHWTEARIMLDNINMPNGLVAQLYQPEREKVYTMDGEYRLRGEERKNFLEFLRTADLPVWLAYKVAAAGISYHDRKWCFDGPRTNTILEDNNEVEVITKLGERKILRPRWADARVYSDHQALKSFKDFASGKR
In short: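 Recombinant WNV NS2B-NS3 protease, tested in the same way as the Zika protease assay. Compound was preincubated with enzyme for 10 min before Bz-Nle-Lys-Lys-Arg-AMC was added. Hydrolysis was followed as AMC fluorescence (Ex 360/Em 460 nm) read every 30 s. IC50 was derived by dose-response curve fitting.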

Genome polyprotein [2] = molecular target: Genome polyprotein (dengue virus type 2, UniProt P29990); assay: Inhibition of Dengue virus 2 NS2B (50 to 95 residues)/NS3 (1 to 182 residues) protease expressed in Escherichia coli BL21 using Bz-Nle-Lys-Lys-Arg-AMC as substrate preincubated for 10 mins by fluorescence-based biochemical assay
Sequence of Genome polyprotein (dengue virus type 2, UniProt P29990) (P29990 1346-1475 limits assumed): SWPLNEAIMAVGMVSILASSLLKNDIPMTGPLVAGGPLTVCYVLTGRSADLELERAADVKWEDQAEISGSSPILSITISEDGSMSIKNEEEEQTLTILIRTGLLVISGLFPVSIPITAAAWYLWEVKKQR
Sequence of Genome polyprotein (dengue virus type 2, UniProt P29990) (P29990 1476-2093 limits assumed): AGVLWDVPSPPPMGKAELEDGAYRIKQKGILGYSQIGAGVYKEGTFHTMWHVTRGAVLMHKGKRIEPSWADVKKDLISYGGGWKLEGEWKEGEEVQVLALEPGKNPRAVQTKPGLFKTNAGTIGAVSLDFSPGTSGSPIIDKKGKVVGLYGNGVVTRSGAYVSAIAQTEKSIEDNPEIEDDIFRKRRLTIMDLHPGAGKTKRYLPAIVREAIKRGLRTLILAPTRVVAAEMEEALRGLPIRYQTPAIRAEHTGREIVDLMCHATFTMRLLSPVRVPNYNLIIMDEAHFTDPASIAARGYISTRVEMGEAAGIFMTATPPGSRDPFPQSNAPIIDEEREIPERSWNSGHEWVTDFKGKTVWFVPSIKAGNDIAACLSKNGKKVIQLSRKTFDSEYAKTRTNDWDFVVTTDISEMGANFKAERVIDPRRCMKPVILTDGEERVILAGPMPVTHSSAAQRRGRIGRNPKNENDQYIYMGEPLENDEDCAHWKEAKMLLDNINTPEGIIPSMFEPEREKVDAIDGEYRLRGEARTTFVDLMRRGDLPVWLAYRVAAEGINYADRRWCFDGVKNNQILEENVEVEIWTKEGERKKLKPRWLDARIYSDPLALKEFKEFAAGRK
In short: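 Recombinant DENV-2 NS2B-NS3 protease assayed like the ZIKV protease. Bz-Nle-Lys-Lys-Arg-AMC substrate, compound pre-incubated with enzyme 10 min, fluorescence monitored at Ex 360/Em 460 nm. IC50 from dose-response fit of triplicate samples at increasing concentrations.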

Zika virus = assay: Antiviral activity against Zika virus infected in human U87 cells assessed as reduction in infectious virus in supernatant by measuring infection of Vero cells incubated with supernatant of viral infected U87 cells and measured following infection of supernatants with Vero cells for 7 days by MTT assay; format: functional; conditions: U-87 MG, 168 h, time 7 day
In short: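 U87 cells (2×10^4/well) in DMEM with 2% FBS, infected with ZIKV FLR strain (passage-3 stock) at MOI 0.01 for 1 h, then PBS-washed. Compound added in triplicate, 2 days at 37 °C. Half-log dilutions of supernatant put on Vero monolayers in quadruplicate for 7 days. CPE by microscopy then MTT. TCID50 from highest dilution infecting 2/4 wells. At least 2 independent experiments.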

Structure (SMILES) | IC50 (Nonstructural protein 3) | other results
CC(C)(C)c1ccc(-c2ccc3[nH]cc(C(=O)NCC4CCNCC4)c3c2)cc1 | 11 µM | –
O=C(NCC1CCNCC1)c1c[nH]c2cc(-c3ccccc3F)ccc12 | > 50 µM | –
O=C(NCC1CCNCC1)c1cc2cc(-c3ccc(N4CCOCC4)cc3)ccc2[nH]1 | 33 µM | –
O=C(NCC1CCNCC1)c1cc2ccc(-c3ccsc3)cc2[nH]1 | 6.4 µM | –
O=C(NCC1CCNCC1)c1cc2ccc(-c3ccc(Oc4ccccc4)cc3)cc2[nH]1 | 1.6 µM | CC50 (U-87 MG): > 10 µM; IC50 (Genome polyprotein [1]): 6.6 µM; IC50 (Genome polyprotein [2]): 6.5 µM; EC68 (Zika virus): 2.5 µM
O=C(NCC1CCNCC1)c1c[nH]c2nc(-c3ccc(CN4CCOCC4)cc3)ccc12 | 0.6 µM | CC50 (U-87 MG): > 10 µM; EC68 (Zika virus): > 10 µM
CC(C)(C)c1ccc(-c2ccc3c(c2)c(C(=O)NCC2CCNCC2)cn3CCCC2CCNCC2)cc1 | 14.6 µM | –
O=C(NCC1CCNCC1)c1cc2ccc(C3=CCOCC3)cc2[nH]1 | 2.2 µM | –
O=C(NCC1CCNCC1)c1c[nH]c2nc(-c3ccc(C(F)(F)F)cc3)ccc12 | 18.1 µM | –
O=C(NCC1CCNCC1)c1c[nH]c2cc(-c3cccnc3)ccc12 | 1.1 µM | –
O=C(NCCC1CCNCC1)c1c[nH]c2cc(-c3ccncc3)ccc12 | 0.63 µM | CC50 (U-87 MG): > 10 µM; EC68 (Zika virus): 10 µM
NC(=O)c1ccc(-c2ccc3cc(C(=O)NCC4CCNCC4)[nH]c3c2)cc1 | 7.1 µM | –
O=C(NCC1CCNCC1)c1cc2ccc(-c3ccc(OC(F)(F)F)cc3)cc2[nH]1 | – | CC50 (U-87 MG): > 10 µM; IC50 (Genome polyprotein [1]): 16 µM; IC50 (Genome polyprotein [2]): 10.7 µM; EC68 (Zika virus): > 10 µM
NCc1ccc(-c2ccc3cc(C(=O)NCC4CCNCC4)[nH]c3c2)cc1 | 3.2 µM | –
CC(C)(C)c1ccc(-c2cc3[nH]cc(C(=O)NC4CCNCC4)c3cc2-c2ccc(C(C)(C)C)cc2)cc1 | 4.5 µM | –
O=C(NCC1CCNCC1)c1cc2ccc(-c3ccncc3)cc2[nH]1 | 19.7 µM | –
O=C(NCC1CCNCC1)c1cc2cc(-c3ccc(CN4CCCCC4)cc3)ccc2[nH]1 | 4.7 µM | –
O=C(NCC1CCNCC1)c1c[nH]c2ccc(-c3ccc(F)cc3)cc12 | > 50 µM | –
O=C(NCC1CCNCC1)c1c[nH]c2ccc(-c3ccc(F)cc3F)cc12 | > 50 µM | –
O=C(NCC1CCNCC1)c1c[nH]c2nc(-c3ccncc3)ccc12 | 1.9 µM | –
O=C(NCC1CCNCC1)c1cc2cc(-c3ccc(N4CCCCC4)cc3)ccc2[nH]1 | 11.4 µM | IC50 (Genome polyprotein [1]): 31 µM; IC50 (Genome polyprotein [2]): 40.2 µM
N#Cc1ccc(-c2ccc3[nH]cc(C(=O)NC4CCNCC4)c3c2)cc1 | > 50 µM | –

Structure (SMILES) | IC50 (Nonstructural protein 3) | other results
Cc1cc(C#N)ccc1-c1ccc2[nH]c(C(=O)NCC3CCNCC3)cc2c1 | 40.2 µM | IC50 (Genome polyprotein [1]): > 50 µM; IC50 (Genome polyprotein [2]): > 50 µM
O=C(NCC1CCNCC1)c1cc2cc(-c3cccnc3)ccc2[nH]1 | > 50 µM | –
O=C(NCC1CCNCC1)c1cc2ccc(-c3ccc(N4CCCCC4)cc3)cc2[nH]1 | 7.9 µM | –
O=Cc1cccc(-c2ccc3[nH]cc(C(=O)NCC4CCNCC4)c3c2)c1 | > 50 µM | –
O=C(NCC1CCNCC1)c1c[nH]c2cc(-c3cn[nH]c3)ccc12 | 5.7 µM | IC50 (Genome polyprotein [1]): 42 µM; IC50 (Genome polyprotein [2]): 48.3 µM
COc1cc(-c2ccc3c(C(=O)NCC4CCNCC4)c[nH]c3c2)cc(OC)c1OC | > 50 µM | –
O=C(NCC1CCNCC1)c1cc2ccc(-c3cn[nH]c3)cc2[nH]1 | 0.99 µM | CC50 (U-87 MG): > 10 µM; IC50 (Genome polyprotein [1]): 3.5 µM; IC50 (Genome polyprotein [2]): 10.3 µM; EC68 (Zika virus): > 10 µM
O=C(NCC1CCNCC1)c1c[nH]c2cc(-c3ccncc3)ccc12 | 0.39 µM | –
COc1ccc(-c2ccc3cc(C(=O)NCC4CCNCC4)[nH]c3c2)cc1 | 1 µM | IC50 (Genome polyprotein [1]): 20.1 µM; IC50 (Genome polyprotein [2]): 10.6 µM
O=C(NCC1CCNCC1)c1c[nH]c2cc(-c3ccc(CN4CCCCC4)cc3)ccc12 | 3.1 µM | CC50 (U-87 MG): > 10 µM; IC50 (Genome polyprotein [1]): 32 µM; IC50 (Genome polyprotein [2]): 49.7 µM; EC68 (Zika virus): 10 µM
O=C(NCC1CCNCC1)c1cc2ccc(C3=CCNCC3)cc2[nH]1 | 21 µM | –
N#Cc1ccc(-c2ccc3[nH]c(C(=O)NCC4CCNCC4)cc3c2)cc1 | 9.2 µM | –
COc1cc(-c2ccc3[nH]cc(C(=O)NC4CCNCC4)c3c2)cc(OC)c1OC | > 50 µM | –
O=C(NC1CCNCC1)c1cc2ccc(-c3ccncc3)cc2[nH]1 | 9.8 µM | –
O=C(NCC1CCNCC1)c1cc2ccc(-c3ccc(F)cc3)cc2[nH]1 | 14.4 µM | –
O=C(NCC1CCNCC1)c1cc2ccc(-c3ccc(CCO)cc3)cc2[nH]1 | 45.6 µM | –
CC(C)(C)c1ccc(-c2ccc3c(ccn3Cc3ccc(-c4ccoc4)cc3)c2)cc1 | > 50 µM | –
N#Cc1ccc(-c2ccc3c(C(=O)NC4CCNCC4)coc3c2)cc1 | > 50 µM | –
Cc1ccc(-c2ccc3c(C(=O)NCC4CCNCC4)c[nH]c3c2)cc1 | 48.9 µM | IC50 (Genome polyprotein [1]): > 50 µM; IC50 (Genome polyprotein [2]): > 50 µM
O=C(NCC1CCNCC1)c1cc2ccc(-c3ccccc3)cc2[nH]1 | 9.4 µM | –
CC(C)(C)c1ccc(-c2ccc3c(C(=O)NCC4CCNCC4)c[nH]c3c2)cc1 | 5 µM | IC50 (Genome polyprotein [1]): 35.1 µM; IC50 (Genome polyprotein [2]): 30.4 µM
NCc1ccc(-c2ccc3c(C(=O)NCC4CCNCC4)c[nH]c3c2)cc1 | > 50 µM | –

Structure (SMILES) | IC50 (Nonstructural protein 3) | other results
O=C(NCC1CCNCC1)c1cc2cc(-c3ccc(-c4ccoc4)cc3)ccc2[nH]1 | 0.87 µM | –
CC(C)(C)c1ccc(-c2ccc3[nH]c(C(=O)NCC4CCNCC4)cc3c2)cc1 | 7 µM | –
O=C(NCC1CCNCC1)c1c[nH]c2cc(-c3ccc(Cl)nc3)ccc12 | 42 µM | –
O=C(NCC1CCNCC1)c1cc2ccccc2[nH]1 | 24.6 µM | –
O=C(NCC1CCNCC1)c1c[nH]c2cc(-c3ccc(F)cc3)ccc12 | > 50 µM | –
O=C(NCC1CCNCC1)c1cc2cc(-c3cn[nH]c3)ccc2[nH]1 | 6 µM | –
O=C(NC1CCNCC1)c1coc2cc(-c3ccoc3)ccc12 | 2.86 µM | –
O=C(NCC1CCNCC1)c1cc2cc(-c3ccc(N4CCCC4)cc3)ccc2[nH]1 | 3.4 µM | –
O=C(NCC1CCNCC1)c1cc2ccc(-c3ccc(N4CCNCC4)cc3)cc2[nH]1 | 5.6 µM | –
O=C(NCC1CCNCC1)c1cc2ccc(-c3ccc(CO)cc3)cc2[nH]1 | 3.1 µM | CC50 (U-87 MG): > 10 µM; EC68 (Zika virus): > 10 µM
N#Cc1ccc(-c2ccc3c(C(=O)NCC4CCNCC4)c[nH]c3c2)cc1 | 21.8 µM | IC50 (Genome polyprotein [1]): 50.5 µM; IC50 (Genome polyprotein [2]): 12 µM
NCc1ccc(-c2ccc3[nH]c(C(=O)NCC4CCNCC4)cc3c2)cc1 | 9.5 µM | –
CC(C)(C)c1ccc(-c2ccc3c(ccn3Cc3ccc(-c4ccncc4)cc3)c2)cc1 | > 50 µM | –
CC(C)(C)c1ccc(-c2ccc3cc(C(=O)NCC4CCNCC4)[nH]c3c2)cc1 | – | IC50 (Genome polyprotein [1]): 21.8 µM; IC50 (Genome polyprotein [2]): 15 µM
O=C(NCC1CCNCC1)c1cc2cc(-c3ccncc3)ccc2[nH]1 | 37 µM | –
O=C(NCC1CCNCC1)c1cc2cc(-c3ccc(N4CCNCC4)cc3)ccc2[nH]1 | 8.8 µM | –
O=C(NCC1CCNCC1)c1c[nH]c2cc(-c3ccc(-c4ccccc4)cc3)ccc12 | 4.2 µM | CC50 (U-87 MG): > 10 µM; EC68 (Zika virus): > 10 µM
N#Cc1cccc(-c2ccc3[nH]c(C(=O)NCC4CCNCC4)cc3c2)c1 | 30.5 µM | –
O=C(NCC1CCNCC1)c1cc2cc(-c3ccc(-c4ccsc4)cc3)ccc2[nH]1 | 1.1 µM | –
O=C(NCC1CCNCC1)c1cc2ccc(-c3cccnc3)cc2[nH]1 | 27.2 µM | –
